Test results as given in PubChem BioAssay AID504588 (Broad Institute, 2011).

System: U2OS HRE-luciferase reporter, luminescence
Test: hypoxia response element transcription activators – U2OS cells, luminescence, dry powder, set 10, dose response (AID 504588)
Method in brief: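 Assay system: human U2OS osteosarcoma cells stably expressing 3×HRE-driven luciferase reporter. Input: 6,000 cells per well. Schedule: 24 h compound exposure at 37 °C, 5% CO2, 21% O2. Measured by: Steady-Glo luminescence. Compound dosing: 3-fold dilution series.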

**Q.** How did the AC40 turn out when `Clc1cccc(CNc2nc(-c3ccccn3)nnc2-c2ccccc2)c1` was run?
**A.** 1310 nM

**Q.** `c1ccc(CCNc2nc(-c3ccccn3)nnc2-c2ccccc2)cc1` was tested. Which AC40 did it give?
**A.** 2520 nM

**Q.** How did the AC40 turn out when `CC(C)(C)c1ccc(CNc2nc(-c3ccccn3)nnc2-c2ccccc2)cc1` was run?
**A.** 447 nM

**Q.** For `CC(C)(C)CCNc1nc(-c2ccccn2)nnc1-c1ccccc1`, which AC40 is on record?
**A.** 940 nM

**Q.** With `c1ccc(-c2ccc(CNc3nc(-c4ccccn4)nnc3-c3ccccc3)cc2)cc1` as the compound, how does the AC40 read?
**A.** 360 nM

**Q.** With `c1ccc(-c2cccc(CNc3nc(-c4ccccn4)nnc3-c3ccccc3)c2)cc1` as the compound, how does the AC40 read?
**A.** 721 nM
